# Activity calls are given as the source filed them. No cut-off for these calls is given here. Where a SMILES comes first, the peptide text is derived from it. The star is where a group is joined. Propyl(2R-PamO,3-PamO) = CCCCCCCCCCCCCCCC(=O)OC[C@H](C*)OC(=O)CCCCCCCCCCCCCCC; X1 = CCCCCCCCCCCCCCCC(=O)OC[C@@H](C*)OC(=O)CCCCCCCCCCCCCCC; Palmitoyl = CCCCCCCCCCCCCCCC(=O)*
# How the values were obtained:
# [1] = target: Toll-like receptor 4 (Homo sapiens) (UniProt O00206); assay: Agonist activity at human TLR4 expressed in HEK cells assessed as increase in IL-8 production at 25 to 100 nM incubated for 24 hrs by ELISA; assay type: cell-based; details: HEK293
# [2] = target: Toll-like receptor 2 (Mus musculus) (UniProt Q9QUN7); assay: Agonist activity at TLR2 in H-2b harboring B6 mouse DC assessed as cell maturation by measuring increase in IL-12 p40 production at 0.0625 to 1 uM incubated for 48 hrs by sandwich ELISA
# In short: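 Supernatants were harvested and IL-12 secretion measured by ELISA. Data shown are one representative of three independent experiments.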
# [3] = target: Toll-like receptor 2 (Homo sapiens) (UniProt O60603); assay: Agonist activity at human TLR2 expressed in HEK cells assessed as increase in IL-8 production at 25 to 100 nM incubated for 24 hrs by ELISA; assay type: cell-based; details: HEK293
# In short: (§1)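 HEK cells transfected with human TLR2 were incubated 24 h with conjugates at 100–25 nM, or with Pam₃CysSK₄ at 100 ng/mL. Receptor activation was read as IL-8 produced in the assay. Error bars are SD.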
# [4] = Aqueous solubility of compound; assay type: physicochemical; details: buffer
# [5] = Drug uptake in H-2b harboring B6 mouse DC at 1 uM after 15 mins by confocal microscopic analysis; assay type: ADME; details: in vitro, 0.25 h
# In short: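 Dendritic cells were exposed to conjugate for 15 min. Uptake and intracellular localisation were imaged by confocal laser scanning microscopy. Images are representative of multiple cells in at least 3 experiments.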
# [6] = target: Toll-like receptor 2 (Homo sapiens) (UniProt O60603); assay: Agonist activity at human TLR2 expressed in HEK cells assessed as increase in IL-8 production at 100 ng/ml incubated for 24 hrs by ELISA; assay type: cell-based; details: HEK293; in short: as §1
# Toll-like receptor 2 (Homo sapiens), sequence (O60603 whole entry): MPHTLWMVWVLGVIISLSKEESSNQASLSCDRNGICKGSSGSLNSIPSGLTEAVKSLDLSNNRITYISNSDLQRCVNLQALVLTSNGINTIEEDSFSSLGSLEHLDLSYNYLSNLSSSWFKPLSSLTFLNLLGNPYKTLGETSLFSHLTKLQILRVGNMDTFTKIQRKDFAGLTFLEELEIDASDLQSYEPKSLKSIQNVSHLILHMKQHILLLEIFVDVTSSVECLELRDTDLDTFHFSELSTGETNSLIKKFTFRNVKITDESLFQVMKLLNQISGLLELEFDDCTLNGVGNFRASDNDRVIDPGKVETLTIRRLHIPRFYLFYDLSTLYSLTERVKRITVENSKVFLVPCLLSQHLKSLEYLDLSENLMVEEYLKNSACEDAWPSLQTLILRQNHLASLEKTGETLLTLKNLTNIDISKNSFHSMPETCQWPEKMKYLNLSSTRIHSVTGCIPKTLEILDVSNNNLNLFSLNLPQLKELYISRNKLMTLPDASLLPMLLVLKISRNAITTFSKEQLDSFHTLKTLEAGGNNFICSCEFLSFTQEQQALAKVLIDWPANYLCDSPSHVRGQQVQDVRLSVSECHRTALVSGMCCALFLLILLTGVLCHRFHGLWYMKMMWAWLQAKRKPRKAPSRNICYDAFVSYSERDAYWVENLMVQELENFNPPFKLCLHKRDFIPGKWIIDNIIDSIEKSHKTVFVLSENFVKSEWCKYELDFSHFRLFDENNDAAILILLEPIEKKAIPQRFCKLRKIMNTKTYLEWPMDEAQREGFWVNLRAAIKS
# Toll-like receptor 2 (Mus musculus), sequence (Q9QUN7 whole entry): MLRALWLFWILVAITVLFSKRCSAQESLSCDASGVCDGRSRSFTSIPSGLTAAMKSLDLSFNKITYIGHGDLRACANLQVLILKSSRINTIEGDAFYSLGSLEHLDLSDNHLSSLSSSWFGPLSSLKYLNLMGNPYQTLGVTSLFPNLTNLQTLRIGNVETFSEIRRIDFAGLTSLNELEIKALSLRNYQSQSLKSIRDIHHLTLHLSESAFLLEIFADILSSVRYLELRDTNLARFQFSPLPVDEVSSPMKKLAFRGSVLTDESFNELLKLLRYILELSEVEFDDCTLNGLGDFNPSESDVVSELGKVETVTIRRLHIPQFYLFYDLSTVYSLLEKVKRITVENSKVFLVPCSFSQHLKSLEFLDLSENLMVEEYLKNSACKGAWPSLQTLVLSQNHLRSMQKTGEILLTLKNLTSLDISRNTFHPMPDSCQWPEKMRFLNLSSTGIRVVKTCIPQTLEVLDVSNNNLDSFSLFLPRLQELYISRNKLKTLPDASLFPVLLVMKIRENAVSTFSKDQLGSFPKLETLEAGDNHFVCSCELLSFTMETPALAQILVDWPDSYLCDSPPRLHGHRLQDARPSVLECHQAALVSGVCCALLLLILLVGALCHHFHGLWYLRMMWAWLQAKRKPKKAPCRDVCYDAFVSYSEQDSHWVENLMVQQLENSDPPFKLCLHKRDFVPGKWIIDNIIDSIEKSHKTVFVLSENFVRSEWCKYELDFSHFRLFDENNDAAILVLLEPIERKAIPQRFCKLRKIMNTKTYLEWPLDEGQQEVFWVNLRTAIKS
# Toll-like receptor 4 (Homo sapiens), sequence (O00206 whole entry): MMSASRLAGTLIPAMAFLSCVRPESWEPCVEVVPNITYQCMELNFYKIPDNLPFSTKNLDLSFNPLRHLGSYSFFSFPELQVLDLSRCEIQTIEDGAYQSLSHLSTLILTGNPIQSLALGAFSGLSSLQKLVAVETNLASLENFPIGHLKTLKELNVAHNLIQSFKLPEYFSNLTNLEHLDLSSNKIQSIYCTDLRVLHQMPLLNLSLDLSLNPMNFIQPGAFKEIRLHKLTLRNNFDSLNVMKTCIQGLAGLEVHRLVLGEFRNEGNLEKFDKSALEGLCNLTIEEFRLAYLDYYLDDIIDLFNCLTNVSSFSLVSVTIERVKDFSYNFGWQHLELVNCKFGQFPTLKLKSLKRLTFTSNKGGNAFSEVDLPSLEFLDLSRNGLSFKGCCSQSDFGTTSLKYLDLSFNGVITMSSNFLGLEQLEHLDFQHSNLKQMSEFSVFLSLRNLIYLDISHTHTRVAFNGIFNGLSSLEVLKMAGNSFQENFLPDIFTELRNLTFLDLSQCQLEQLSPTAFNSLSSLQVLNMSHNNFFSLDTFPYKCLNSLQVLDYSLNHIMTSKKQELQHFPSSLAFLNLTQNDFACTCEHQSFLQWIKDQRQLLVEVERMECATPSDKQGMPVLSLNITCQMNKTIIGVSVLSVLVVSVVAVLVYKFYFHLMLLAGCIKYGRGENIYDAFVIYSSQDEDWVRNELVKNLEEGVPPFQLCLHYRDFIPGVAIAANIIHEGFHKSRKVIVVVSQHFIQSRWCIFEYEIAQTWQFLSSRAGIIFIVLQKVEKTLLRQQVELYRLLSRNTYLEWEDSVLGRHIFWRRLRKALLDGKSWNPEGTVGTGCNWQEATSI
Activity [1],Activity [2],Activity [3],solubility [4],Drug uptake [5],Activity [6],Compound
inactive,Active,Active,–,–,–,"CCCCCCCCCCCCCCCC(=O)N[C@@H](CSC[C@@H](COC(=O)CCCCCCCCCCCCCCC)OC(=O)CCCCCCCCCCCCCCC)C(=O)N[C@@H](CO)C(=O)N[C@@H](CCCCN)C(=O)N[C@@H](CCCCN)C(=O)N[C@@H](CCCCN)C(=O)N[C@@H](CCCCN)C(=O)N[C@@H](CC(=O)O)C(=O)N[C@@H](CCC(=O)O)C(=O)N[C@H](C(=O)N[C@@H](CO)C(=O)NCC(=O)N[C@@H](CC(C)C)C(=O)N[C@@H](CCC(=O)O)C(=O)N[C@@H](CCC(N)=O)C(=O)N[C@@H](CC(C)C)C(=O)N[C@@H](CCC(=O)O)C(=O)N[C@@H](CO)C(=O)N[C@H](C(=O)N[C@H](C(=O)N[C@@H](CC(N)=O)C(=O)N[C@@H](Cc1ccccc1)C(=O)N[C@@H](CCC(=O)O)C(=O)N[C@@H](CCCCN)C(=O)N[C@@H](CC(C)C)C(=O)O)[C@@H](C)CC)[C@@H](C)CC)C(C)C (Palmitoyl-C(Propyl(2R-PamO,3-PamO))SKKKKDEVSGLEQLESIINFEKL-OH)"
inactive,Active,Active,–,–,–,CCCCCCCCCCCCCCCC(=O)N[C@@H](CSC[C@@H](COC(=O)CCCCCCCCCCCCCCC)OC(=O)CCCCCCCCCCCCCCC)C(=O)N[C@@H](CO)C(=O)N[C@@H](CCCCN)C(=O)N[C@@H](CCCCN)C(=O)N[C@@H](CCCCN)C(=O)N[C@@H](CCCCN)C(=O)N[C@@H](CC(=O)O)C(=O)N[C@@H](CCC(=O)O)C(=O)N[C@H](C(=O)N[C@@H](CO)C(=O)NCC(=O)N[C@@H](CC(C)C)C(=O)N[C@@H](CCC(=O)O)C(=O)N[C@@H](CCC(N)=O)C(=O)N[C@@H](CC(C)C)C(=O)N[C@@H](CCC(=O)O)C(=O)N[C@@H](CO)C(=O)N[C@H](C(=O)N[C@H](C(=O)N[C@@H](CC(N)=O)C(=O)N[C@@H](Cc1ccccc1)C(=O)N[C@H](CCC(=O)O)C(=O)N[C@@H](CCCCn1nnc2c1CC[C@H]1[C@@H](CC2)[C@H]1COC(=O)NCCOCCOCCNC(=O)CCCC[N+]1=C(/C=C/C=C/C=C2\N(C)c3ccccc3C2(C)C)C(C)(C)c2ccccc21)C(=O)N[C@H](CC(C)C)C(=O)O)[C@H](C)CC)[C@H](C)CC)C(C)C
inactive,inactive,inactive,–,–,–,CCCCCCCCCCCCCCCC(=O)N[C@@H](CSC[C@H](COC(=O)CCCCCCCCCCCCCCC)OC(=O)CCCCCCCCCCCCCCC)C(=O)N[C@@H](CO)C(=O)N[C@@H](CCCCN)C(=O)N[C@@H](CCCCN)C(=O)N[C@@H](CCCCN)C(=O)N[C@@H](CCCCN)C(=O)N[C@@H](CC(=O)O)C(=O)N[C@@H](CCC(=O)O)C(=O)N[C@H](C(=O)N[C@@H](CO)C(=O)NCC(=O)N[C@@H](CC(C)C)C(=O)N[C@@H](CCC(=O)O)C(=O)N[C@@H](CCC(N)=O)C(=O)N[C@@H](CC(C)C)C(=O)N[C@@H](CCC(=O)O)C(=O)N[C@@H](CO)C(=O)N[C@H](C(=O)N[C@H](C(=O)N[C@@H](CC(N)=O)C(=O)N[C@@H](Cc1ccccc1)C(=O)N[C@H](CCC(=O)O)C(=O)N[C@@H](CCCCn1nnc2c1CC[C@H]1[C@@H](CC2)[C@H]1COC(=O)NCCOCCOCCNC(=O)CCCC[N+]1=C(/C=C/C=C/C=C2\N(C)c3ccccc3C2(C)C)C(C)(C)c2ccccc21)C(=O)N[C@H](CC(C)C)C(=O)O)[C@H](C)CC)[C@H](C)CC)C(C)C
–,inactive,–,Insoluble,–,–,CCCCCCCCCCCCCCCC(=O)N[C@H](CSC[C@@H](COC(=O)CCCCCCCCCCCCCCC)OC(=O)CCCCCCCCCCCCCCC)C(=O)N[C@H](CO)C(=O)N[C@H](CCCCN)C(=O)N[C@H](CCCCN)C(=O)N[C@H](CCCCN)C(=O)N[C@H](CCCCN)C(=O)N[C@H](CC(=O)O)C(=O)N[C@H](CCC(=O)O)C(=O)N[C@@H](C(=O)N[C@H](CO)C(=O)NCC(=O)N[C@H](CC(C)C)C(=O)N[C@H](CCC(=O)O)C(=O)N[C@H](CCC(N)=O)C(=O)N[C@H](CC(C)C)C(=O)N[C@H](CCC(=O)O)C(=O)N[C@H](CO)C(=O)N[C@@H](C(=O)N[C@@H](C(=O)N[C@H](CC(N)=O)C(=O)N[C@H](Cc1ccccc1)C(=O)N[C@@H](CCC(=O)O)C(=O)N[C@H](CCCCn1nnc2c1CC[C@@H]1[C@H](CC2)[C@@H]1COC(=O)NCCOCCOCCNC(=O)c1ccc(-c2c3ccc(=[N+](C)C)cc-3oc3cc(N(C)C)ccc23)c(C(=O)[O-])c1)C(=O)N[C@@H](CC(C)C)C(=O)O)[C@@H](C)CC)[C@@H](C)CC)C(C)C
–,–,–,–,Active,–,CCCCCCCCCCCCCCCC(=O)N[C@@H](CSC[C@@H](COC(=O)CCCCCCCCCCCCCCC)OC(=O)CCCCCCCCCCCCCCC)C(=O)N[C@@H](CO)C(=O)N[C@@H](CCCCN)C(=O)N[C@@H](CCCCN)C(=O)N[C@@H](CCCCN)C(=O)N[C@@H](CCCCN)C(=O)N[C@@H](CC(=O)O)C(=O)N[C@@H](CCC(=O)O)C(=O)N[C@H](C(=O)N[C@@H](CO)C(=O)NCC(=O)N[C@@H](CC(C)C)C(=O)N[C@@H](CCC(=O)O)C(=O)N[C@@H](CCC(N)=O)C(=O)N[C@@H](CC(C)C)C(=O)N[C@@H](CCC(=O)O)C(=O)N[C@@H](CO)C(=O)N[C@H](C(=O)N[C@H](C(=O)N[C@@H](CC(N)=O)C(=O)N[C@@H](Cc1ccccc1)C(=O)N[C@@H](CCC(=O)O)C(=O)N[C@@H](CCCCn1nnc2c1CC[C@H]1[C@@H](CC2)[C@H]1COC(=O)NCCOCCOCCNC(=O)CCCC[N+]1=C(/C=C/C=C/C=C2\N(C)c3ccccc3C2(C)C)C(C)(C)c2ccccc21)C(=O)N[C@@H](CC(C)C)C(=O)O)[C@@H](C)CC)[C@@H](C)CC)C(C)C
inactive,inactive,inactive,–,–,–,CCCCCCCCCCCCCCCC(=O)N[C@@H](CSC[C@H](COC(=O)CCCCCCCCCCCCCCC)OC(=O)CCCCCCCCCCCCCCC)C(=O)N[C@@H](CO)C(=O)N[C@@H](CCCCN)C(=O)N[C@@H](CCCCN)C(=O)N[C@@H](CCCCN)C(=O)N[C@@H](CCCCN)C(=O)N[C@@H](CC(=O)O)C(=O)N[C@@H](CCC(=O)O)C(=O)N[C@H](C(=O)N[C@@H](CO)C(=O)NCC(=O)N[C@@H](CC(C)C)C(=O)N[C@@H](CCC(=O)O)C(=O)N[C@@H](CCC(N)=O)C(=O)N[C@@H](CC(C)C)C(=O)N[C@@H](CCC(=O)O)C(=O)N[C@@H](CO)C(=O)N[C@H](C(=O)N[C@H](C(=O)N[C@@H](CC(N)=O)C(=O)N[C@@H](Cc1ccccc1)C(=O)N[C@@H](CCC(=O)O)C(=O)N[C@@H](CCCCN)C(=O)N[C@@H](CC(C)C)C(=O)O)[C@@H](C)CC)[C@@H](C)CC)C(C)C (Palmitoyl-C(X1)SKKKKDEVSGLEQLESIINFEKL-OH)
–,–,–,–,–,Active,"CCCCCCCCCCCCCCCC(=O)N[C@@H](CSC[C@@H](COC(=O)CCCCCCCCCCCCCCC)OC(=O)CCCCCCCCCCCCCCC)C(=O)N[C@@H](CO)C(=O)N[C@@H](CCCCN)C(=O)N[C@@H](CCCCN)C(=O)N[C@@H](CCCCN)C(=O)N[C@@H](CCCCN)C(=O)O (Palmitoyl-C(Propyl(2R-PamO,3-PamO))SKKKK-OH)"
–,–,–,–,Active,–,CCCCCCCCCCCCCCCC(=O)N[C@@H](CSC[C@H](COC(=O)CCCCCCCCCCCCCCC)OC(=O)CCCCCCCCCCCCCCC)C(=O)N[C@@H](CO)C(=O)N[C@@H](CCCCN)C(=O)N[C@@H](CCCCN)C(=O)N[C@@H](CCCCN)C(=O)N[C@@H](CCCCN)C(=O)N[C@@H](CC(=O)O)C(=O)N[C@@H](CCC(=O)O)C(=O)N[C@H](C(=O)N[C@@H](CO)C(=O)NCC(=O)N[C@@H](CC(C)C)C(=O)N[C@@H](CCC(=O)O)C(=O)N[C@@H](CCC(N)=O)C(=O)N[C@@H](CC(C)C)C(=O)N[C@@H](CCC(=O)O)C(=O)N[C@@H](CO)C(=O)N[C@H](C(=O)N[C@H](C(=O)N[C@@H](CC(N)=O)C(=O)N[C@@H](Cc1ccccc1)C(=O)N[C@@H](CCC(=O)O)C(=O)N[C@@H](CCCCn1nnc2c1CC[C@H]1[C@@H](CC2)[C@H]1COC(=O)NCCOCCOCCNC(=O)CCCC[N+]1=C(/C=C/C=C/C=C2\N(C)c3ccccc3C2(C)C)C(C)(C)c2ccccc21)C(=O)N[C@@H](CC(C)C)C(=O)O)[C@@H](C)CC)[C@@H](C)CC)C(C)C
–,Active,–,Insoluble,–,–,CCCCCCCCCCCCCCCC(=O)N[C@H](CSC[C@H](COC(=O)CCCCCCCCCCCCCCC)OC(=O)CCCCCCCCCCCCCCC)C(=O)N[C@H](CO)C(=O)N[C@H](CCCCN)C(=O)N[C@H](CCCCN)C(=O)N[C@H](CCCCN)C(=O)N[C@H](CCCCN)C(=O)N[C@H](CC(=O)O)C(=O)N[C@H](CCC(=O)O)C(=O)N[C@@H](C(=O)N[C@H](CO)C(=O)NCC(=O)N[C@H](CC(C)C)C(=O)N[C@H](CCC(=O)O)C(=O)N[C@H](CCC(N)=O)C(=O)N[C@H](CC(C)C)C(=O)N[C@H](CCC(=O)O)C(=O)N[C@H](CO)C(=O)N[C@@H](C(=O)N[C@@H](C(=O)N[C@H](CC(N)=O)C(=O)N[C@H](Cc1ccccc1)C(=O)N[C@@H](CCC(=O)O)C(=O)N[C@H](CCCCn1nnc2c1CC[C@@H]1[C@H](CC2)[C@@H]1COC(=O)NCCOCCOCCNC(=O)c1ccc(-c2c3ccc(=[N+](C)C)cc-3oc3cc(N(C)C)ccc23)c(C(=O)[O-])c1)C(=O)N[C@@H](CC(C)C)C(=O)O)[C@@H](C)CC)[C@@H](C)CC)C(C)C

# Source: ChEMBL document CHEMBL3817818, “Synthesis and evaluation of fluorescent Pam3Cys peptide conjugates” (Bioorg Med Chem Lett, 2016)
